Source: ChEMBL document CHEMBL3232836, “Discovery of 4-anilino α-carbolines as novel Brk inhibitors” (Bioorg Med Chem Lett, 2014)
Values belong to the compound of their own block, whether it stands above or below them.

Experiments:
[1] = biological target: Protein-tyrosine kinase 6 (Homo sapiens, UniProt Q13882); assay: Inhibition of Brk (unknown origin) using [gamma-33P]-ATP after 60 mins by scintillation counting
[2] = biological target: Tyrosine-protein kinase JAK3 (Homo sapiens, UniProt P52333); assay: Inhibition of human JAK3
Tyrosine-protein kinase JAK3, sequence (P52333 whole entry): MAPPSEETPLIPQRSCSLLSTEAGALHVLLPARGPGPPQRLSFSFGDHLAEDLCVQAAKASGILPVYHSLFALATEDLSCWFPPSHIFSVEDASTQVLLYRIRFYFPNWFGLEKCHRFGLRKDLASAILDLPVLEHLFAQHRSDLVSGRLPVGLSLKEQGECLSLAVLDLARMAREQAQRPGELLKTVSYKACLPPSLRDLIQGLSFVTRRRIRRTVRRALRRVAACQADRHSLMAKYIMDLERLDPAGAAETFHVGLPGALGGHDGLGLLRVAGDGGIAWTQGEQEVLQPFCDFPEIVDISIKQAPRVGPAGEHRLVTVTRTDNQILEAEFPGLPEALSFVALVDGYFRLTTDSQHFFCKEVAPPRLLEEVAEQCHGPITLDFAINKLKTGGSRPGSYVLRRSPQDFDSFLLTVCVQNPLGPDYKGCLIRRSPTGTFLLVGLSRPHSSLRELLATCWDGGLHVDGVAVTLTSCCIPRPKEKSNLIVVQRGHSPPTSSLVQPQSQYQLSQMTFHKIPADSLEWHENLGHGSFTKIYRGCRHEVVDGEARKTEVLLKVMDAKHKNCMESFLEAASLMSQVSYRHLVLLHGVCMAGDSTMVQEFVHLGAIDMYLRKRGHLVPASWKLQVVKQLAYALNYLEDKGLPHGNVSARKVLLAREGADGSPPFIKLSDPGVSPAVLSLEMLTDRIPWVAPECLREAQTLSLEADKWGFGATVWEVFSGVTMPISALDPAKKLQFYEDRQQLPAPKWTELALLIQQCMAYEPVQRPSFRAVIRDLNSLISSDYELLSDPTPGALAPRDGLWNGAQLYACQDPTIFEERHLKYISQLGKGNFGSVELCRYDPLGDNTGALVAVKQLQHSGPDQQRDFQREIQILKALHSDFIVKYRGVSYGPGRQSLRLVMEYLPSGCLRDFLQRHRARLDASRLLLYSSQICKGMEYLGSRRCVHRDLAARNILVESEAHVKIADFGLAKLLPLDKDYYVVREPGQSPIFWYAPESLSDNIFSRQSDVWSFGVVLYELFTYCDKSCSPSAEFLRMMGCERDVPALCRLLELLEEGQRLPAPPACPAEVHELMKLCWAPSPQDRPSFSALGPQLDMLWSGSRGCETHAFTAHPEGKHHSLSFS
In short: (§1)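 Radiometric kinase assay in FlashPlates. Test compound was added from a 10% DMSO solution and ATP from an aqueous solution. The reaction was stopped with 2% (v/v) phosphoric acid, and plates were aspirated and washed with water or 0.9% NaCl. ³³Pi incorporation was read on a microplate scintillation counter.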

MCF7 = assay: Antiproliferative activity against human MCF7 cells by sulfur rhodamine assay; format: functional
[3] = biological target: Serine/threonine-protein kinase Nek2 (Homo sapiens, UniProt P51955); assay: Inhibition of human NEK2
[4] = biological target: RAC-alpha serine/threonine-protein kinase (Homo sapiens, UniProt P31749); assay: Inhibition of human AKT1
RAC-alpha serine/threonine-protein kinase, sequence (P31749 whole entry): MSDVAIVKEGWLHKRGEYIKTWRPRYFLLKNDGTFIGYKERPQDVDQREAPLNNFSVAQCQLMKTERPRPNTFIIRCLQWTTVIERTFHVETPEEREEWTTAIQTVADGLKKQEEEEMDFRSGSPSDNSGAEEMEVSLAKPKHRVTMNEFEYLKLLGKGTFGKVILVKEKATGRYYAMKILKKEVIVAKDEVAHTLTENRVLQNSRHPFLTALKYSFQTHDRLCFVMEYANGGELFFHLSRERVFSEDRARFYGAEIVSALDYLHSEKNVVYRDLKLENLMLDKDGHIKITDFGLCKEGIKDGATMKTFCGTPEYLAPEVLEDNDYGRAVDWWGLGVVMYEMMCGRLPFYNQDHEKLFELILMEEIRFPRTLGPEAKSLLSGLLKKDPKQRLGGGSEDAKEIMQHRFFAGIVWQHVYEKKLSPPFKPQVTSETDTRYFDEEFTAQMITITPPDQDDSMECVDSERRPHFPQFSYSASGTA

[5] = biological target: MAP kinase-activated protein kinase 5 (Homo sapiens, UniProt Q8IW41); assay: Inhibition of human MAPKAPK5
[6] = biological target: Mitogen-activated protein kinase 10 (Homo sapiens, UniProt P53779); assay: Inhibition of human JNK3
[7] = Antiproliferative activity against human BT549 cells by sulfur rhodamine assay; format: functional; settings: BT-549
[8] = biological target: Homeodomain-interacting protein kinase 3 (Homo sapiens, UniProt Q9H422); assay: Inhibition of human HIPK3
[9] = Antiproliferative activity against human Hs 578T cells by sulfur rhodamine assay; format: functional
[10] = biological target: Homeodomain-interacting protein kinase 2 (Homo sapiens, UniProt Q9H2X6); assay: Inhibition of human HIPK2
[11] = biological target: RAC-beta serine/threonine-protein kinase (Homo sapiens, UniProt P31751); assay: Inhibition of human AKT2
RAC-beta serine/threonine-protein kinase, sequence (P31751 whole entry): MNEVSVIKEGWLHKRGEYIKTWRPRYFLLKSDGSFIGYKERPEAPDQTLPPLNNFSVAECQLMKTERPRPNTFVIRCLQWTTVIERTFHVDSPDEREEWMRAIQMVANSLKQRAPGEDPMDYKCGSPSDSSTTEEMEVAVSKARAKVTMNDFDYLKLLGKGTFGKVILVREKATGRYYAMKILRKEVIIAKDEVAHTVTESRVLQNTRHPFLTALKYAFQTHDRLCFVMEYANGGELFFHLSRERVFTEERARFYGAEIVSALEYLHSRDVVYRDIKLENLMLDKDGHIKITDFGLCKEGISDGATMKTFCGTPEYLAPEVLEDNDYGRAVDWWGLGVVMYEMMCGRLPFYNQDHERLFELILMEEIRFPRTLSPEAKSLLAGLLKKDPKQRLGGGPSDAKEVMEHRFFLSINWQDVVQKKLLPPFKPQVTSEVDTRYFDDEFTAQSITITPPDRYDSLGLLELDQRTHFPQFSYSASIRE

[12] = biological target: MAP/microtubule affinity-regulating kinase 3 (Homo sapiens, UniProt P27448); assay: Inhibition of human MARK3; in short: as §1
[13] = biological target: Serine/threonine-protein kinase PAK 2 (Homo sapiens, UniProt Q13177); assay: Inhibition of human PAK2; in short: as §1
[14] = biological target: Serine/threonine-protein kinase 26 (Homo sapiens, UniProt Q9P289); assay: Inhibition of human MST4
Serine/threonine-protein kinase 26, sequence (Q9P289 whole entry): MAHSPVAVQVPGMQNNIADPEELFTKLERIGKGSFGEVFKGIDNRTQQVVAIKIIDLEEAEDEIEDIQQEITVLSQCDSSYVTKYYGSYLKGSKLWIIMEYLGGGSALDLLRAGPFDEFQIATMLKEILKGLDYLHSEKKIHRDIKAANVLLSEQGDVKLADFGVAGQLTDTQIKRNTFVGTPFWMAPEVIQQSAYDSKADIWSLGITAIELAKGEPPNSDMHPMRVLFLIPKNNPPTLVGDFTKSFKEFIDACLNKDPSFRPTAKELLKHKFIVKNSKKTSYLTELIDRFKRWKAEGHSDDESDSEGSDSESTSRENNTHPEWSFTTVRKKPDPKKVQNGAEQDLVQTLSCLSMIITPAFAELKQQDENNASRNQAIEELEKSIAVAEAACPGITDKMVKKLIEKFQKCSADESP

[15] = biological target: Mitogen-activated protein kinase 3 (Homo sapiens, UniProt P27361); assay: Inhibition of human ERK1; in short: as §1
[16] = Inhibition of human MARK5
Myotonin-protein kinase = Myotonin-protein kinase (Homo sapiens, UniProt Q09013); assay: Inhibition of human DMPK
Myotonin-protein kinase, sequence (Q09013 whole entry): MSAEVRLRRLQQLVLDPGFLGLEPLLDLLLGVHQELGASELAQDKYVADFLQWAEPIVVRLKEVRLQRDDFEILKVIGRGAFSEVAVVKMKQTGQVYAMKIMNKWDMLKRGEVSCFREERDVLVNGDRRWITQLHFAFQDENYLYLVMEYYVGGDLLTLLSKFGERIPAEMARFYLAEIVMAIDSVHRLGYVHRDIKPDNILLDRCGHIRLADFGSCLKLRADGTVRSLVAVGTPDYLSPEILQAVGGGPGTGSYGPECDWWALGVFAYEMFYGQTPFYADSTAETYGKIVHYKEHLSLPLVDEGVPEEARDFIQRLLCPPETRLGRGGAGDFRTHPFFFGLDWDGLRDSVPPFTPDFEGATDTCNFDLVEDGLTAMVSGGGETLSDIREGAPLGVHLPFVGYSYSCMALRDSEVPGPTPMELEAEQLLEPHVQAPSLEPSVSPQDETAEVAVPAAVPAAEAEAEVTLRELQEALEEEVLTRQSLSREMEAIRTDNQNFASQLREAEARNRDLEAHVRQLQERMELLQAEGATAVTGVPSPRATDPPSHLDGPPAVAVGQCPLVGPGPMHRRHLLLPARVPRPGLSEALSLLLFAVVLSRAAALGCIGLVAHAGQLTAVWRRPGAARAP

[17] = biological target: Serine/threonine-protein kinase pim-2 (Homo sapiens, UniProt Q9P1W9); assay: Inhibition of human PIM2
[18] = biological target: Serine/threonine-protein kinase PAK 3 (Homo sapiens, UniProt O75914); assay: Inhibition of human PAK3
[19] = biological target: RAC-gamma serine/threonine-protein kinase (Homo sapiens, UniProt Q9Y243); assay: Inhibition of human AKT3; in short: as §1
[20] = biological target: Proto-oncogene tyrosine-protein kinase Src (Homo sapiens, UniProt P12931); assay: Inhibition of human Src
[21] = biological target: Calcium/calmodulin-dependent protein kinase type IV (Homo sapiens, UniProt Q16566); assay: Inhibition of human CAMK4
[22] = biological target: MAP kinase-activated protein kinase 3 (Homo sapiens, UniProt Q16644); assay: Inhibition of human MAPKAPK3
[23] = biological target: Serine/threonine-protein kinase MARK1 (Homo sapiens, UniProt Q9P0L2); assay: Inhibition of human MARK1
[24] = biological target: Mitogen-activated protein kinase 8 (Homo sapiens, UniProt P45983); assay: Inhibition of human JNK1
[25] = biological target: Serine/threonine-protein kinase PAK 1 (Homo sapiens, UniProt Q13153); assay: Inhibition of human PAK1
Serine/threonine-protein kinase PAK 1, sequence (Q13153 whole entry): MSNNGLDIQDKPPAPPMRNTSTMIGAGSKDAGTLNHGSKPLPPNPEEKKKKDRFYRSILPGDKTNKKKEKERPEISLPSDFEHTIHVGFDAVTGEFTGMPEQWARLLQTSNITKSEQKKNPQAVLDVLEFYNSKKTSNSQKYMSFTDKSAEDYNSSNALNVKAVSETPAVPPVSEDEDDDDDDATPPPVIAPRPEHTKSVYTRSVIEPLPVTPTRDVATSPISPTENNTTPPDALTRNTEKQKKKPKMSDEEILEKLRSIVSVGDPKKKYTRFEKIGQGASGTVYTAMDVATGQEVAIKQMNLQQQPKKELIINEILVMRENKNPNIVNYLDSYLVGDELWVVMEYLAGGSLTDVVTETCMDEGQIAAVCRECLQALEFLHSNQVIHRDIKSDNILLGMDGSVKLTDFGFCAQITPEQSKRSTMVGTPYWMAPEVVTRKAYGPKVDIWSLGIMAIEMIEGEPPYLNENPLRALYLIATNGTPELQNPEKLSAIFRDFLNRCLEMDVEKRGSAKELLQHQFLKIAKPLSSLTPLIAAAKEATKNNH

[26] = biological target: Serine/threonine-protein kinase VRK1 (Homo sapiens, UniProt Q99986); assay: Inhibition of human VRK1
Serine/threonine-protein kinase VRK1, sequence (Q99986 whole entry): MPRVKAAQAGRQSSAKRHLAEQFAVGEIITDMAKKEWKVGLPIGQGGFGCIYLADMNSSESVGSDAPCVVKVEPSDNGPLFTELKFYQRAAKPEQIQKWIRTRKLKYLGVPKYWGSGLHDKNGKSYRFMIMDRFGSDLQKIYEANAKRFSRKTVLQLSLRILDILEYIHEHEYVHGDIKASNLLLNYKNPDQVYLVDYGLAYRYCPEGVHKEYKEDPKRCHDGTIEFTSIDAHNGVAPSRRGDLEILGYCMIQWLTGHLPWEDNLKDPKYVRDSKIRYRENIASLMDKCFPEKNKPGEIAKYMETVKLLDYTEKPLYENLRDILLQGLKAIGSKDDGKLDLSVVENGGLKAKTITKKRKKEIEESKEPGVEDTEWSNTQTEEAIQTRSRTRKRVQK

[27] = biological target: Serine/threonine-protein kinase 24 (Homo sapiens, UniProt Q9Y6E0); assay: Inhibition of human MST3; in short: as §1
[28] = biological target: Serine/threonine-protein kinase Nek1 (Homo sapiens, UniProt Q96PY6); assay: Inhibition of human NEK1
[29] = biological target: Homeodomain-interacting protein kinase 1 (Homo sapiens, UniProt Q86Z02); assay: Inhibition of human HIPK1
[30] = biological target: Mitogen-activated protein kinase 1 (Homo sapiens, UniProt P28482); assay: Inhibition of human ERK2
Mitogen-activated protein kinase 1, sequence (P28482 whole entry): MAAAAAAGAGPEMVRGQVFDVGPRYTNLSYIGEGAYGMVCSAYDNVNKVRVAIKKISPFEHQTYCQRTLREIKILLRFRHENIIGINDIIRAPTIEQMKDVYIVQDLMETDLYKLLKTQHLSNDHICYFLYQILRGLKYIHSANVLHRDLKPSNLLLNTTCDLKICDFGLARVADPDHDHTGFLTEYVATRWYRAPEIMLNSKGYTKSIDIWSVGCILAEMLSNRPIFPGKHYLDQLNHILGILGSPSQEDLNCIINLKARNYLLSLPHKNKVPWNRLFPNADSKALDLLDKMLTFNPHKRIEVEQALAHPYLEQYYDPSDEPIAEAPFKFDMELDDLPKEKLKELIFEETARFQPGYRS

[31] = biological target: Glycogen synthase kinase-3 beta (Homo sapiens, UniProt P49841); assay: Inhibition of human GSK3beta

Protein-tyrosine kinase 6, sequence (Q13882 whole entry): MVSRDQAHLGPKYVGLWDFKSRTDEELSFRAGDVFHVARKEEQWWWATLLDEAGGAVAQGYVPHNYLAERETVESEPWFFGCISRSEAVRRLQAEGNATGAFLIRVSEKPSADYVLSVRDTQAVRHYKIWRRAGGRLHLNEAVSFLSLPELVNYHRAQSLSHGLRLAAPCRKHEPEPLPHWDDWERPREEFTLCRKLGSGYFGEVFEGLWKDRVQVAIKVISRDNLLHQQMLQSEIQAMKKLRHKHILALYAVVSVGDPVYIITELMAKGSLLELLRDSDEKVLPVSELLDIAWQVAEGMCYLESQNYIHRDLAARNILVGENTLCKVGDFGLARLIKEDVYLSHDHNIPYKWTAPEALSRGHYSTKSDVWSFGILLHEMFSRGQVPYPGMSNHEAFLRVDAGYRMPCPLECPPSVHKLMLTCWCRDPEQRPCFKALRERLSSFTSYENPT

Structure (SMILES): Cc1ccccc1Nc1ccnc2[nH]c3ccccc3c12
IC50 [1]: Not Active

Structure (SMILES): Clc1cccc(Nc2ccnc3[nH]c4ccccc4c23)c1
IC50 ([1]; read-out: IC50): 4.75 nM

Structure (SMILES): Clc1ccc(Nc2ccnc3[nH]c4ccccc4c23)cc1
IC50 [1]: Not Active

Structure (SMILES): FC(F)(F)c1cccc(Nc2ccnc3[nH]c4ccccc4c23)c1
IC50 ([1]; read-out: IC50): 59.4 nM

Structure (SMILES): COc1cccc(Nc2ccnc3[nH]c4ccccc4c23)c1
IC50 [1]: Not Active

Structure (SMILES): Fc1ccc(Nc2ccnc3[nH]c4ccccc4c23)cc1Cl
GI50 (MCF7): 8.12 µM
GI50 [7]: > 100000 nM
GI50 [9]: 10.2 µM
IC50 ([1]; read-out: IC50): 69.5 nM

Structure (SMILES): CCOc1cc(Nc2ccnc3[nH]c4ccccc4c23)ccc1Br
IC50 ([1]; read-out: IC50): 154 nM

The next lines start with results.

IC50 [2]: > 10 µM
GI50 (MCF7): 0.99 µM
IC50 [3]: > 10 µM
IC50 [4]: > 10 µM
IC50 [5]: > 10 µM
IC50 [6]: > 10 µM
IC50 [8]: > 10 µM
IC50 [10]: > 10 µM
IC50 [11]: > 10 µM
IC50 [12]: > 10 µM
IC50 ([1]; read-out: IC50): 3.15 nM
IC50 [13]: > 10 µM
IC50 [14]: > 10 µM
IC50 [15]: > 10 µM
IC50 [16]: > 10 µM
IC50 (Myotonin-protein kinase): > 10 µM
IC50 [17]: > 10 µM
IC50 [18]: > 10 µM
IC50 [19]: > 10 µM
IC50 [20]: 3.04 µM
IC50 [21]: > 10 µM
IC50 [22]: > 10 µM
IC50 [23]: > 10 µM
IC50 [24]: > 10 µM
IC50 [25]: > 10 µM
IC50 [26]: > 10 µM
IC50 [27]: > 10 µM
IC50 [28]: > 10 µM
IC50 [29]: > 10 µM
IC50 [30]: > 10 µM
IC50 [31]: > 10 µM
Structure (SMILES): Oc1cccc(Nc2ccnc3[nH]c4ccccc4c23)c1
GI50 [7]: 1580 nM
GI50 [9]: 1.02 µM

IC50 [1]: Not Active
Structure (SMILES): CSc1cccc(Nc2ccnc3[nH]c4ccccc4c23)c1

IC50 ([1]; read-out: IC50): 155 nM
Structure (SMILES): CCOc1cccc(Nc2ccnc3[nH]c4ccccc4c23)c1

IC50 ([1]; read-out: IC50): 5.65 nM
Structure (SMILES): O=[N+]([O-])c1cccc(Nc2ccnc3[nH]c4ccccc4c23)c1

IC50 ([1]; read-out: IC50): 190 nM
Structure (SMILES): COc1ccc(Nc2ccnc3[nH]c4ccccc4c23)cc1

IC50 ([1]; read-out: IC50): 75.6 nM
Structure (SMILES): Cc1ccc(Nc2ccnc3[nH]c4ccccc4c23)cc1Cl

IC50 ([1]; read-out: IC50): 53.4 nM
Structure (SMILES): Clc1cc(Cl)cc(Nc2ccnc3[nH]c4ccccc4c23)c1

IC50 ([1]; read-out: IC50): 4.41 nM
Structure (SMILES): COc1cc(Nc2ccnc3[nH]c4ccccc4c23)ccc1Br
